Assay results: EPA's CvTdb concentration-time database

Key:
rat = assay: concentration in blood after dosing; negative times count back from the end of exposure; conditions: inhalation, male
human = assay: concentration in blood after dosing; negative times count back from the end of exposure; conditions: dosed: trichloroethylene, inhalation
In short: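 Concentration-versus-time or amount-versus-time points were compiled from published in vivo toxicokinetic studies and from two structured collections. The studies were found by PubMed searching, classifier screening and manual review. Points were mostly digitised from plot screenshots with WebPlotDigitizer, otherwise copied from tables, and kept in the reported units. Dose, route, subject details and medium were curated by hand from each paper, and sampling and analytical methods follow each source and were often unreported.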

C=C(Cl)Cl [1,1-dichloroethylene]
rat, dosed: 1,1-dichloroethylene, duration: 3 hr, Sprague-Dawley
Conditions | concentration in blood [ng/mL]
0.1331 h, 75 ppm | 162
0.1373 h, 300 ppm | 2120
0.1374 h, 25 ppm | 61.4
0.1383 h, 150 ppm | 122
0.1969 h, 75 ppm | 117
0.1973 h, 150 ppm | 108
0.1979 h, 25 ppm | 38.6
0.2044 h, 300 ppm | 1740
0.2603 h, 150 ppm | 92.9
0.2608 h, 75 ppm | 83.7
0.261 h, 25 ppm | 32.9
0.2757 h, 300 ppm | 1350
0.3322 h, 75 ppm | 62.5
0.3352 h, 300 ppm | 1060
0.3356 h, 25 ppm | 29.2
0.3396 h, 150 ppm | 68
0.3946 h, 150 ppm | 61.6
0.3984 h, 25 ppm | 26.6
0.3984 h, 300 ppm | 874
0.3991 h, 75 ppm | 54.9
0.496 h, 25 ppm | 25.4
0.4961 h, 150 ppm | 60
0.508 h, 300 ppm | 801
0.5085 h, 75 ppm | 50.8
4 s, 75 ppm | 340
13 s, 150 ppm | 473
118 s, 25 ppm | 126
132 s, 75 ppm | 312
133 s, 150 ppm | 291
137 s, 300 ppm | 3090
232 s, 75 ppm | 275
238 s, 25 ppm | 78.9
238 s, 150 ppm | 188
253 s, 300 ppm | 2500

rat, dosed: 1,1-dichloroethylene, duration: 3 hr, Sprague-Dawley, during exposure
Conditions | concentration in blood [ng/mL]
-14 s, 25 ppm | 184
-8 s, 300 ppm | 4150
-2.956 h, 25 ppm | 50.3
-2.956 h, 75 ppm | 100
-2.954 h, 300 ppm | 1030
-2.951 h, 150 ppm | 83
-2.903 h, 25 ppm | 67.4
-2.899 h, 75 ppm | 139
-2.899 h, 150 ppm | 154
-2.893 h, 300 ppm | 1320
-2.861 h, 150 ppm | 190
-2.854 h, 300 ppm | 1490
-2.853 h, 75 ppm | 170
-2.846 h, 25 ppm | 92.7
-2.793 h, 25 ppm | 128
-2.793 h, 300 ppm | 1680
-2.792 h, 150 ppm | 271
-2.787 h, 75 ppm | 188
-2.729 h, 75 ppm | 212
-2.727 h, 25 ppm | 143
-2.727 h, 150 ppm | 302
-2.727 h, 300 ppm | 1840
-2.657 h, 150 ppm | 325
-2.653 h, 25 ppm | 149
-2.653 h, 300 ppm | 1920
-2.652 h, 75 ppm | 253
-2.583 h, 300 ppm | 2080
-2.582 h, 75 ppm | 263
-2.575 h, 25 ppm | 143
-2.568 h, 150 ppm | 371
-2.498 h, 25 ppm | 155
-2.494 h, 300 ppm | 2200
-2.492 h, 75 ppm | 283
-2.49 h, 150 ppm | 408
-2.396 h, 300 ppm | 2250
-2.393 h, 25 ppm | 162
-2.391 h, 75 ppm | 301
-2.389 h, 150 ppm | 421
-2.197 h, 75 ppm | 333
-2.194 h, 25 ppm | 162
-2.194 h, 150 ppm | 424
-2.194 h, 300 ppm | 2410
-1.996 h, 300 ppm | 2600
-1.995 h, 25 ppm | 166
-1.99 h, 75 ppm | 335
-1.988 h, 150 ppm | 461
-1.743 h, 300 ppm | 2760
-1.742 h, 25 ppm | 171
-1.741 h, 75 ppm | 340
-1.738 h, 150 ppm | 453
-1.5 h, 25 ppm | 176
-1.497 h, 300 ppm | 3050
-1.496 h, 75 ppm | 346
-1.493 h, 150 ppm | 463
-1.003 h, 300 ppm | 3380
-1.002 h, 150 ppm | 450
-0.9974 h, 25 ppm | 172
-0.9966 h, 75 ppm | 338
-0.5007 h, 300 ppm | 3850
-0.4991 h, 150 ppm | 466
-0.4977 h, 75 ppm | 337
-0.4481 h, 25 ppm | 182

OCC(Cl)(Cl)Cl [trichloroethanol (free)]
human, 100 ppm, duration: 4 hr, person
Conditions | concentration in blood [ng/mL]
0.2566 h | 2040
0.515 h | 2000
1.032 h | 1910
1.986 h | 1740
3.954 h | 1400
5.921 h | 1180
7.947 h | 1070
9.954 h | 944
11.96 h | 896
13.99 h | 727
15.97 h | 577
18 h | 459

Conditions | concentration in blood [ng/mL]
human, -0.9915 h, 100 ppm, duration: 4 hr, person, during exposure | 1570
human, -2.021 h, 100 ppm, duration: 4 hr, person, during exposure | 1060
human, -2.99 h, 100 ppm, duration: 4 hr, person, during exposure | 481
human, -3.524 h, 100 ppm, duration: 4 hr, person, during exposure | 172
human, -5 s, 100 ppm, duration: 4 hr, person, during exposure | 2030
rat, 0.1729 h, dosed: trichloroethylene, 50 ppm, duration: 4 hr, Sprague Dawley | 1250
rat, 0.1865 h, dosed: trichloroethylene, 50 ppm, duration: 4 hr, Sprague Dawley | 2020
rat, 0.2651 h, dosed: trichloroethylene, 50 ppm, duration: 4 hr, Sprague Dawley | 1140
rat, 0.2753 h, dosed: trichloroethylene, 50 ppm, duration: 4 hr, Sprague Dawley | 828
rat, 0.3836 h, dosed: trichloroethylene, 50 ppm, duration: 4 hr, Sprague Dawley | 2260
rat, 0.4311 h, dosed: trichloroethylene, 50 ppm, duration: 4 hr, Sprague Dawley | 1340
rat, 0.5027 h, dosed: trichloroethylene, 50 ppm, duration: 4 hr, Sprague Dawley | 1180
rat, 0.594 h, dosed: trichloroethylene, 50 ppm, duration: 4 hr, Sprague Dawley | 829
rat, 0.9111 h, dosed: trichloroethylene, 50 ppm, duration: 4 hr, Sprague Dawley | 1110
rat, 0.9517 h, dosed: trichloroethylene, 50 ppm, duration: 4 hr, Sprague Dawley | 1010
rat, 1.022 h, dosed: trichloroethylene, 50 ppm, duration: 4 hr, Sprague Dawley | 1130
rat, 1.11 h, dosed: trichloroethylene, 50 ppm, duration: 4 hr, Sprague Dawley | 898
rat, 1.769 h, dosed: trichloroethylene, 50 ppm, duration: 4 hr, Sprague Dawley | 955
rat, 1.908 h, dosed: trichloroethylene, 50 ppm, duration: 4 hr, Sprague Dawley | 1010
rat, 2.006 h, dosed: trichloroethylene, 50 ppm, duration: 4 hr, Sprague Dawley | 889
rat, 3.915 h, dosed: trichloroethylene, 50 ppm, duration: 4 hr, Sprague Dawley | 1650
rat, 3.921 h, dosed: trichloroethylene, 50 ppm, duration: 4 hr, Sprague Dawley | 897
rat, 4.003 h, dosed: trichloroethylene, 50 ppm, duration: 4 hr, Sprague Dawley | 757
rat, 5.934 h, dosed: trichloroethylene, 50 ppm, duration: 4 hr, Sprague Dawley | 757
rat, 5.937 h, dosed: trichloroethylene, 50 ppm, duration: 4 hr, Sprague Dawley | 703
rat, 5.949 h, dosed: trichloroethylene, 50 ppm, duration: 4 hr, Sprague Dawley | 1380
rat, 5.978 h, dosed: trichloroethylene, 50 ppm, duration: 4 hr, Sprague Dawley | 655
rat, 7.942 h, dosed: trichloroethylene, 50 ppm, duration: 4 hr, Sprague Dawley | 1260
rat, 7.97 h, dosed: trichloroethylene, 50 ppm, duration: 4 hr, Sprague Dawley | 667
rat, 7.992 h, dosed: trichloroethylene, 50 ppm, duration: 4 hr, Sprague Dawley | 595
rat, 9.919 h, dosed: trichloroethylene, 50 ppm, duration: 4 hr, Sprague Dawley | 656
rat, 9.986 h, dosed: trichloroethylene, 50 ppm, duration: 4 hr, Sprague Dawley | 538
rat, 10.01 h, dosed: trichloroethylene, 50 ppm, duration: 4 hr, Sprague Dawley | 509
rat, 10.11 h, dosed: trichloroethylene, 50 ppm, duration: 4 hr, Sprague Dawley | 1120
rat, 11.91 h, dosed: trichloroethylene, 50 ppm, duration: 4 hr, Sprague Dawley | 627
rat, 11.95 h, dosed: trichloroethylene, 50 ppm, duration: 4 hr, Sprague Dawley | 1030
rat, 11.98 h, dosed: trichloroethylene, 50 ppm, duration: 4 hr, Sprague Dawley | 546
rat, 12.02 h, dosed: trichloroethylene, 50 ppm, duration: 4 hr, Sprague Dawley | 481
rat, 13.9 h, dosed: trichloroethylene, 50 ppm, duration: 4 hr, Sprague Dawley | 557
rat, 13.93 h, dosed: trichloroethylene, 50 ppm, duration: 4 hr, Sprague Dawley | 469
rat, 13.94 h, dosed: trichloroethylene, 50 ppm, duration: 4 hr, Sprague Dawley | 1040
rat, 13.99 h, dosed: trichloroethylene, 50 ppm, duration: 4 hr, Sprague Dawley | 534
rat, 15.9 h, dosed: trichloroethylene, 50 ppm, duration: 4 hr, Sprague Dawley | 507
rat, 15.93 h, dosed: trichloroethylene, 50 ppm, duration: 4 hr, Sprague Dawley | 893
rat, 15.95 h, dosed: trichloroethylene, 50 ppm, duration: 4 hr, Sprague Dawley | 448
rat, 17.94 h, dosed: trichloroethylene, 50 ppm, duration: 4 hr, Sprague Dawley | 348
rat, 17.96 h, dosed: trichloroethylene, 50 ppm, duration: 4 hr, Sprague Dawley | 350
rat, 41 s, dosed: trichloroethylene, 50 ppm, duration: 4 hr, Sprague Dawley | 978
rat, 86 s, dosed: trichloroethylene, 50 ppm, duration: 4 hr, Sprague Dawley | 1200

rat, dosed: trichloroethylene, 50 ppm, duration: 4 hr, Sprague Dawley, during exposure
Conditions | concentration in blood [ng/mL]
-169 s | 1350
-3.506 h | 437
-3.433 h | 315
-3.408 h | 626
-3.033 h | 1060
-3.009 h | 547
-3 h | 486
-2.975 h | 327
-2.015 h | 830
-2.001 h | 1560
-1.996 h | 845
-1.989 h | 628
-1.021 h | 1080
-1.008 h | 1890
-0.9983 h | 790
-0.9843 h | 968
-0.032 h | 1940

OCC(Cl)(Cl)Cl [trichloroethanol]
concentration in blood [mg/kg], human, duration: 2 hr - 20 min
Conditions | 0 h | 0.5 h | 1 h | 1.5 h | 2 h | 21 h
1348 mg | 2.8 | 2.7 | 2.6 | 2.5 | 2.4 | 0.8
1681 mg | 3 | 3.3 | 3.3 | 3.2 | 3.1 | 1
3907 mg | 3.9 | 4.5 | 4.2 | 4.4 | 4.4 | 1.6

human
Conditions | concentration in blood
-1.833 h, 1348 mg, duration: 2 hr - 20 min, during exposure | 0.8 mg/kg
-1.833 h, 1681 mg, duration: 2 hr - 20 min, during exposure | 0.7 mg/kg
-1.833 h, 3907 mg, duration: 2 hr - 20 min, during exposure | 1.4 mg/kg
-1 h, 1348 mg, duration: 2 hr - 20 min, during exposure | 1.3 mg/kg
-1 h, 1681 mg, duration: 2 hr - 20 min, during exposure | 1.9 mg/kg
-1 h, 3907 mg, duration: 2 hr - 20 min, during exposure | 2.2 mg/kg
-0.5 h, 1348 mg, duration: 2 hr - 20 min, during exposure | 2.2 mg/kg
-0.5 h, 1681 mg, duration: 2 hr - 20 min, during exposure | 2.1 mg/kg
-0.5 h, 3907 mg, duration: 2 hr - 20 min, during exposure | 3.1 mg/kg
0 h, 100 ppm, duration: 6 hr, female | 4110 ng/mL
18 h, 100 ppm, duration: 6 hr, female | 2420 ng/mL
24 h, 100 ppm, duration: 6 hr, female | 5640 ng/mL
42 h, 100 ppm, duration: 6 hr, female | 2510 ng/mL
48 h, 100 ppm, duration: 6 hr, female | 5750 ng/mL
66 h, 100 ppm, duration: 6 hr, female | 3180 ng/mL
72 h, 100 ppm, duration: 6 hr, female | 9060 ng/mL
90 h, 100 ppm, duration: 6 hr, female | 5590 ng/mL
96 h, 100 ppm, duration: 6 hr, female | 9010 ng/mL

Conditions | concentration in blood [ng/mL]
human, -6 h, 100 ppm, duration: 6 hr, female, during exposure | 212
